Calls of active or inactive are those of the source. The calls are words filed in the database; no cut-off is given here.
Assays:
[1] = test system: Rattus norvegicus; assay: Antifertility activity in pregnant female albino rat assessed as implantation in both uterine horns on day 10 of pregnancy at 20 mg/kg/day, po for 5 days; assay type: functional, organism-based
Procedure, shortened: (§1)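 Mated rats of proven fertility; day 1 = sperm-positive vaginal smear. Compound macerated with gum acacia, given orally days 1-5, five animals per group; initial dose 20 mg/kg/day unless stated otherwise. Uterine horns examined on day 10; scored positive only when implantations totally absent in both horns.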

[2] = test system: Rattus norvegicus; assay: Estrogenic activity in immature female rat assessed as diestrus smear with leukocytes at 10 mg/kg, po bid for 3 days; assay type: functional, organism-based; design: dose 10 mg/kg
Procedure, shortened: (§2)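 Immature female rats, 25-30 g. Vaginal smear scored as + (leucocytes with epithelial cells), ++ (proestrus, nucleated or nucleated plus cornified cells) or +++ (estrus, cornified cells only). Estrone used as standard.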

[3] = test system: Rattus norvegicus; assay: Antifertility activity in po dosed pregnant female albino rat assessed as absence of implantation in both uterine horns on day 10 of pregnancy compound administered for 5 days; assay type: functional; procedure, shortened: as §1
[4] = test system: Rattus norvegicus; assay: Estrogenic activity in immature female rat assessed as uterine weight on day 4 at 10 mg/kg, po bid for 3 days (reference value: 13.6 +/- 0.8 mg); assay type: functional
[5] = test system: Rattus norvegicus; assay: Estrogenic activity in immature female rat assessed as vaginal opening at 10 mg/kg, po bid for 3 days; assay type: functional, organism-based; design: dose 10 mg/kg
Procedure, shortened: (§3)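 Immature female rats, 25-30 g, scored for presence or absence of vaginal opening. Failure to induce opening was taken as complete absence of estrogenic activity.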

[6] = test system: Rattus norvegicus; assay: Estrogenic activity in immature female rat assessed as mixture of leukocytes and epithelial cells at 10 mg/kg, po bid for 3 days; assay type: functional, organism-based; design: dose 10 mg/kg; conditions: Epithelial cell; procedure, shortened: as §2
[7] = test system: Rattus norvegicus; assay: Estrogenic activity in immature female rat assessed as diestrus smear with leukocytes and proestrus smear with nucleated and cornified cells at 5 mg/kg, po bid for 3 days; assay type: functional, organism-based; design: dose 5 mg/kg; procedure, shortened: as §2
[8] = test system: Rattus norvegicus; assay: Estrogenic activity in immature female rat assessed as uterine weight on day 4 at 5 mg/kg, po bid for 3 days (reference value: 13.6 +/- 0.8 mg); assay type: functional
[9] = test system: Rattus norvegicus; assay: Estrogenic activity in immature female rat assessed as vaginal opening at 5 mg/kg, po bid for 3 days; assay type: functional, organism-based; design: dose 5 mg/kg; procedure, shortened: as §3
[10] = test system: Rattus norvegicus; assay: Estrogenic activity in immature female rat assessed as diestrus smear with leukocytes and mixture of leukocytes,epithelial cells at 10 mg/kg, po bid for 3 days; assay type: functional, organism-based; design: dose 10 mg/kg; procedure, shortened: as §2
[11] = test system: Rattus norvegicus; assay: Estrogenic activity in immature female rat assessed as mixture of leukocytes,epithelial cells and estrus smear with cornified cells at 10 mg/kg, po bid for 3 days; assay type: functional, organism-based; design: dose 10 mg/kg; procedure, shortened: as §2
[12] = test system: Rattus norvegicus; assay: Estrogenic activity in immature female rat assessed as mixture of leukocytes, epithelial cells and proestrus smear with nucleated and cornified cells at 10 mg/kg, po bid for 3 days; assay type: functional, organism-based; design: dose 10 mg/kg; conditions: Epithelial cell; procedure, shortened: as §2

Structure (SMILES)	Activity [1]	ED100 [3] [mg/kg]	Activity [4] [mg]	Activity [5]	further results
COc1ccc(C2=C(c3ccc(OC)cc3)C(C)(C)Oc3cc(OC)ccc32)cc1	inactive				
CCC1(CC)Oc2cc(OC)ccc2C(c2ccc(OCCN3CCCC3)cc2)=C1c1ccccc1.Cl		10	35.4	Active	Activity [2]: Active
COc1ccc(C2=C(c3ccccc3)C(C)(C)Oc3cc(O)ccc32)cc1	inactive				
Cc1ccc2c(c1)[C@@H](c1ccccc1)[C@@H](c1ccccc1)CO2 (relative stereo)	inactive				
COc1ccc2c(c1)OC[C@H](c1ccccc1)[C@@H]2c1ccc(OCCN2CCCC2)cc1 (relative stereo)		1	50.6	Active	Activity [6]: Active; Activity [7]: Active; Activity [8]: 43.7 mg; Activity [9]: Active
CCC1(CC)Oc2cc(OC)ccc2[C@@H](c2ccc(OCCN3CCCC3)cc2)[C@H]1c1ccccc1	inactive		16.5		
CCC1(CC)Oc2cc(OC)ccc2C(c2ccc(O)cc2)=C1c1ccccc1	inactive		39.2	Active	Activity [2]: Active
CCN(CC)CCOc1ccc(C2=C(c3ccccc3)C(C)(C)Oc3cc(OC)ccc32)cc1.Cl		10	42	Active	Activity [10]: Active
COc1ccc2c(c1)OC(C)(C)C(c1ccc(Cl)cc1)=C2c1ccc(OCCN2CCCC2)cc1.Cl		5			
CC1(C)Oc2ccccc2C(c2ccc(OCCN3CCCC3)cc2)=C1c1ccccc1.Cl		10			
COc1ccc2c(c1)OC[C@H](c1ccccc1)[C@H]2c1ccc(OCCN2CCCC2)cc1 (relative stereo)		0.25	48.3	Active	Activity [10]: Active
COc1ccc2c(c1)OC(C)(C)C(c1ccc(Cl)cc1)=C2c1ccc(O)cc1	inactive				
COc1ccc2c(c1)OC(C)(C)[C@@H](c1ccccc1)[C@H]2c1ccc(OCCN2CCCC2)cc1	inactive		20.5		
COc1ccc2c(c1)OC(C)(C)C(c1ccccc1)=C2c1ccc(OCCN2CCCC2)cc1.Cl		5			
Cc1ccc2c(c1)[C@H](c1ccccc1)[C@@H](c1ccccc1)CO2 (relative stereo)	inactive				
CCC1(CC)Oc2cc(OC)ccc2[C@@H](c2ccc(O)cc2)[C@H]1c1ccccc1 (relative stereo)	inactive		14.6		
COc1ccc2c(c1)OCC(c1ccccc1)=C2c1ccc(OCCN2CCCC2)cc1		0.15	37.4	Active	Activity [2]: Active
COc1ccc(C2=C(c3ccccc3)C(C)(C)Oc3cc(OCCN4CCCC4)ccc32)cc1.Cl		10			
COc1ccc2c(c1)OC(C)(C)[C@@H](c1ccccc1)[C@@H]2c1ccc(OCCN2CCCC2)cc1 [LEVORMELOXIFENE]		0.25	48.3	Active	Activity [11]: Active
COc1ccc2c(c1)OC(C)(C)C(c1ccccc1)=C2c1ccc(O)cc1	inactive		49.2	Active	Activity [12]: Active
COc1ccc2c(c1)OC(C)(C)[C@H](c1ccccc1)[C@@H]2c1ccc(O)cc1 (relative stereo)	inactive				
CC1(C)Oc2ccccc2C(c2ccc(O)cc2)=C1c1ccccc1	inactive				
CCC1(CC)Oc2cc(OC)ccc2[C@H](c2ccc(OCCN3CCCC3)cc2)[C@H]1c1ccccc1		5	46.6	Active	Activity [11]: Active
COc1ccc2c(c1)OC(C)(C)[C@H](c1ccccc1)[C@H]2c1ccc(O)cc1 (relative stereo)	inactive				

— ChEMBL document CHEMBL3272087, “Antifertility agents. 12. Structure-activity relationship of 3,4-diphenylchromenes and -chromans” (1976)
